From ChEMBL document CHEMBL3259771, “Probing the aurone scaffold against Plasmodium falciparum: design, synthesis and antimalarial activity” (Eur J Med Chem, 2014)
pEC50, pIC50: −log10 of the molar value. In brackets after ≈: the same amount, converted by molar mass. Activity calls are given as the source filed them. The rule behind the calls is not given here.

What was measured:
[1] = Selectivity index, ratio of EC50 for HEK293T cells to IC50 for chloroquine-resistant ring stage Plasmodium falciparum W2; type: functional, HEK-293T
[2] = tested on: HEK-293T; experiment: Cytotoxicity against HEK293T cells after 48 hrs by MTT assay; type: cell-based; details: Homo sapiens
[3] = tested on: Plasmodium falciparum; experiment: Inhibition of Plasmodium falciparum falcipain-2 up to 50 uM
[4] = tested on: Plasmodium falciparum; experiment: Antiplasmodial activity against chloroquine-resistant ring stage Plasmodium falciparum W2 infected in human RBC after 48 hrs by flow cytometric analysis; type: functional, organism-based; details: W2, 48 h
Summary of the method: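 Ring-stage W2 parasites at 1% in human erythrocytes, synchronized with 5% sorbitol. Incubated with compound 48 h at 37 °C in RPMI-1640 with 25 mM HEPES pH 7.4, 10% heat-inactivated human serum (or 0.5% Albumax/2% human serum) and hypoxanthine, under 3% O₂/5% CO₂/[…]. Cells fixed in 2% formaldehyde, stained in PBS with NH₄Cl, 0.1% Triton X-100 and 1 nM YOYO-1, then counted by flow cytometry.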

[5] = Inhibition of Plasmodium falciparum falcipain-2
[6] = Water-lipid distribution coefficient, log D of the compound at pH 7.4; type: physicochemical
[7] = Water-lipid distribution coefficient, log D of the compound at pH 5.2; type: physicochemical
[8] = Inhibition of hemozoin-like crystal formation up to 1 mM after 5 days; type: functional
Summary of the method: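 Hemozoin-like crystal stock suspension sonicated 3 min and diluted in fresh broth medium. Compounds in wells at 0–1000 final concentration after 0.22 filtration. Incubated at 37 °C, 5% CO₂, 5 days, then scored for presence or absence of crystal growth. Triplicate.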

[9] = Lipid accumulation ratio of the compound; type: physicochemical
Summary of the method: (§1)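 Calculated rather than measured. VAR: predicted trapping in acidic digestive vacuole from pH-dependent water/lipid distribution (log D). LAR: expected fraction concentrating in the vacuole's lipid component.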

[10] = Vacuolar accumulation ratio of the compound; type: ADME; summary of the method: as §1
[11] = tested on: Plasmodium falciparum; experiment: Antimalarial activity against chloroquine-resistant ring stage Plasmodium falciparum Dd2 infected in human erythrocytes after 48 hrs by SYBR Green I staining-based isobologram method in presence of chloroquine; type: functional
Summary of the method: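 Fixed-ratio isobologram: IC50s of each drug alone found first, then 2-fold dilution dose-response series at IC50 ratios 5:0, 4:1, 3:2, 2:3, 1:4, 0:5. Early ring-stage parasitized erythrocytes at 1% parasitaemia, 3% haematocrit, triplicate wells, 48 h at 37 °C. Growth read by SYBR Green I fluorescence, nonlinear regression. Interaction from sum of FICs (IC50 in combination/IC50 alone).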

[12] = Inhibition of hemozoin-like crystal formation after 5 days; type: functional; details: 120 h
Summary of the method: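 Hemozoin-like crystal stock suspension sonicated 3 min, diluted in fresh broth. Compounds 0.22-filtered, then added across a 0–1000 final range. Incubated 37 °C, 5% CO2 for 5 days, scored for presence or absence of crystal growth. Triplicate.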

SMILES: O=C1/C(=C/c2ccc(Oc3ccc(Cl)cc3)cc2)Oc2cc(O)ccc21
- Selectivity Index [1]: >1
- pEC50 [2]: 4.92
- inhibition [3]: inactive
- pIC50 [4]: 5.01

SMILES: COc1cccc2c1O/C(=C\c1ccc(Cl)cc1Cl)C2=O
- Selectivity Index [1]: >21
- pEC50 [2]: < 4.00
- pIC50 [5]: 4.73
- pIC50 [4]: 5.32

SMILES: O=C1/C(=C/c2cccc(Cc3ccccc3)c2)Oc2ccccc21
- Selectivity Index [1]: >31
- pEC50 [2]: 4.15
- inhibition [3]: inactive
- pIC50 [4]: 5.64

SMILES: O=C1/C(=C/c2ccc(Cl)cc2Cl)Oc2cc(O)ccc21
- Selectivity Index [1]: >10
- pEC50 [2]: < 4.00
- inhibition [3]: inactive
- pIC50 [4]: < 5.00

SMILES: Cc1ccc(Oc2ccc(/C=C3\Oc4cc(O)ccc4C3=O)cc2)cc1
- Selectivity Index [1]: >16
- pEC50 [2]: 4.02
- inhibition [3]: inactive
- pIC50 [4]: 5.23

SMILES: O=C1/C(=C/c2cccc(Br)c2)Oc2ccccc21
- Selectivity Index [1]: >21
- pEC50 [2]: < 4.00
- inhibition [3]: inactive
- pIC50 [4]: 5.33

SMILES: O=C1/C(=C/c2ccc(F)cc2F)Oc2ccccc21
- Selectivity Index [1]: >10
- pEC50 [2]: < 4.00
- inhibition [3]: inactive
- pIC50 [4]: < 5.00

SMILES: O=C1/C(=C/c2cccc(-c3ccccc3)c2)Oc2ccccc21
- Selectivity Index [1]: >19
- pEC50 [2]: < 4.00
- inhibition [3]: inactive
- pIC50 [4]: 5.28

SMILES: O=Cc1ccc(-c2cccc(/C=C3\Oc4ccccc4C3=O)c2)cc1
- Selectivity Index [1]: >10
- pEC50 [2]: < 4.00
- inhibition [3]: inactive
- pIC50 [4]: < 5.00

SMILES: O=C1/C(=C/c2ccc(Br)cc2)Oc2ccccc21
- Selectivity Index [1]: >31
- pEC50 [2]: < 4.00
- inhibition [3]: inactive
- pIC50 [4]: 5.49

SMILES: O=C1/C(=C/c2cccc(-c3ccc(F)cc3)c2)Oc2ccccc21
- Selectivity Index [1]: >23
- pEC50 [2]: < 4.00
- inhibition [3]: inactive
- pIC50 [4]: 5.36

SMILES: O=C1/C(=C/c2ccc(Nc3ccccc3)cc2)Oc2ccccc21
- Selectivity Index [1]: >12
- pEC50 [2]: < 4.00
- inhibition [3]: inactive
- pIC50 [4]: 5.07

SMILES: O=C1/C(=C/c2ccccc2)Oc2ccccc21 [(Z)-AURONE]
- Selectivity Index [1]: >10
- pEC50 [2]: < 4.00
- inhibition [3]: inactive
- pIC50 [4]: < 5.00

SMILES: CCN(CC)Cc1c(O)ccc2c1O/C(=C\c1ccccc1)C2=O
- logD [6]: 1.79
- logD [7]: -0.4
- Selectivity Index [1]: >29
- inhibition [8]: inactive
- pEC50 [2]: < 4.00
- Ratio [9]: 62
- Ratio [10]: 156
- pIC50 [4]: 5.46

SMILES: O=C1/C(=C/c2cccc(-c3ccc(Cl)cc3)c2)Oc2ccccc21
- Selectivity Index [1]: >10
- pEC50 [2]: < 4.00
- inhibition [3]: inactive
- pIC50 [4]: < 5.00

SMILES: O=C1/C(=C/c2ccccc2)Oc2cc(O)ccc21
- Selectivity Index [1]: >10
- pEC50 [2]: < 4.00
- inhibition [3]: inactive
- pIC50 [4]: < 5.00

SMILES: O=C1/C(=C/c2ccc(F)cc2F)Oc2cc(O)ccc21
- Selectivity Index [1]: >10
- pEC50 [2]: < 4.00
- inhibition [3]: inactive
- pIC50 [4]: < 5.00

SMILES: O=Cc1ccc(-c2ccc(/C=C3\Oc4ccccc4C3=O)cc2)cc1
- Selectivity Index [1]: >10
- pEC50 [2]: < 4.00
- inhibition [3]: inactive
- pIC50 [4]: < 5.00

SMILES: O=C1/C(=C/c2ccccc2)Oc2cc(-c3ccc(F)cc3)ccc21
- Selectivity Index [1]: >10
- pEC50 [2]: < 4.00
- inhibition [3]: inactive
- pIC50 [4]: < 5.00

SMILES: O=C1/C(=C/c2ccc(-c3cnc4ccccc4c3)cc2)Oc2ccccc21
- logD [6]: 5.16
- logD [7]: 5.08
- Selectivity Index [1]: >15
- pEC50 [2]: < 4.00
- Ratio [9]: 144366
- Ratio [10]: 1.19
- inhibition [3]: inactive
- pIC50 [4]: 5.18

SMILES: Cc1ccc(Oc2ccc(/C=C3\Oc4ccccc4C3=O)cc2)cc1
- Selectivity Index [1]: >10
- pEC50 [2]: < 4.00
- inhibition [3]: inactive
- pIC50 [4]: < 5.00

SMILES: O=C1/C(=C/c2ccc(-c3ccc(Cl)cc3)cc2)Oc2ccccc21
- Selectivity Index [1]: >10
- pEC50 [2]: < 4.00
- inhibition [3]: inactive
- pIC50 [4]: < 5.00

SMILES: O=C1/C(=C/c2ccc(Oc3ccc(Cl)cc3)cc2)Oc2ccccc21
- Selectivity Index [1]: >10
- pEC50 [2]: < 4.00
- inhibition [3]: inactive
- pIC50 [4]: < 5.00

SMILES: O=C1/C(=C/c2ccccc2)Oc2c1ccc(O)c2CN1CCOCC1
- CI [11]: 1.06
- logD [6]: 2.42
- logD [7]: 1.19
- Selectivity Index [1]: >30
- inhibition [8]: inactive
- pEC50 [2]: < 4.00
- Ratio [9]: 265
- Ratio [10]: 17.2
- pIC50 [4]: 5.48

SMILES: O=C1/C(=C/c2ccc(-c3ccc(F)cc3)cc2)Oc2ccccc21
- Selectivity Index [1]: >10
- pEC50 [2]: < 4.00
- inhibition [3]: inactive
- pIC50 [4]: < 5.00

SMILES: O=C1/C(=C/c2ccccc2)Oc2cc(-c3ccccc3)ccc21
- Selectivity Index [1]: >10
- pEC50 [2]: < 4.00
- inhibition [3]: inactive
- pIC50 [4]: < 5.00

SMILES: Nc1ccc(-c2ccc(/C=C3\Oc4ccccc4C3=O)cc2)cn1
- logD [6]: 3.67
- logD [7]: 2.7
- Selectivity Index [1]: >27
- inhibition [8]: inactive
- pEC50 [2]: < 4.00
- Ratio [9]: 4643
- Ratio [10]: 9.2
- inhibition [3]: inactive
- pIC50 [4]: 5.43

SMILES: O=C1/C(=C/c2ccccc2Br)Oc2ccccc21
- Selectivity Index [1]: >10
- pEC50 [2]: < 4.00
- inhibition [3]: inactive
- pIC50 [4]: < 5.00

SMILES: Nc1ccc(-c2cccc(/C=C3\Oc4ccccc4C3=O)c2)cn1
- logD [6]: 3.67
- logD [7]: 2.7
- Selectivity Index [1]: >31
- inhibition [8]: inactive
- pEC50 [2]: 4.10
- Ratio [9]: 4643
- Ratio [10]: 9.2
- inhibition [3]: inactive
- pIC50 [4]: 5.59

SMILES: CN(C)c1ccc(/C=C2\Oc3ccccc3C2=O)cc1
- Selectivity Index [1]: >13
- pEC50 [2]: < 4.00
- inhibition [3]: inactive
- pIC50 [4]: 5.10

SMILES: O=C1/C(=C/c2ccc(Cl)cc2Cl)Oc2ccccc21
- Selectivity Index [1]: <6.8
- pEC50 [2]: 4.17
- inhibition [3]: inactive
- pIC50 [4]: < 5.00

SMILES: COc1cc(/C=C2\Oc3cc(O)ccc3C2=O)cc(OC)c1OC
- Selectivity Index [1]: >10
- pEC50 [2]: < 4.00
- inhibition [3]: inactive
- pIC50 [4]: < 5.00

SMILES: COc1cccc2c1O/C(=C\c1ccccc1)C2=O
- Selectivity Index [1]: >10
- pEC50 [2]: < 4.00
- inhibition [3]: inactive
- pIC50 [4]: < 5.00

SMILES: O=C1/C(=C/c2ccc(Cc3ccccc3)cc2)Oc2ccccc21
- Selectivity Index [1]: >12
- pEC50 [2]: 4.06
- inhibition [3]: inactive
- pIC50 [4]: 5.13

SMILES: COc1cc(/C=C2\Oc3ccccc3C2=O)cc(OC)c1OC
- Selectivity Index [1]: >10
- pEC50 [2]: < 4.00
- inhibition [3]: inactive
- pIC50 [4]: < 5.00

SMILES: CCN(CC)CCCC(C)Nc1ccnc2cc(Cl)ccc12 (centres undefined) [CHLOROQUINE]
- MIC [12]: 125 µM (≈ 40 µg/mL)

SMILES: CN(C)c1ccc(/C=C2\Oc3cc(O)ccc3C2=O)cc1
- Selectivity Index [1]: >10
- pEC50 [2]: < 4.00
- inhibition [3]: inactive
- pIC50 [4]: < 5.00

SMILES: CN1CCN(Cc2c(O)ccc3c2O/C(=C\c2ccccc2)C3=O)CC1
- logD [6]: 1.02
- logD [7]: -3.33
- Selectivity Index [1]: >25
- inhibition [8]: inactive
- pEC50 [2]: < 4.00
- Ratio [9]: 10.6
- Ratio [10]: 22589
- pIC50 [4]: 5.40

SMILES: O=C1/C(=C/c2ccc(NCc3ccccc3)cc2)Oc2ccccc21
- Selectivity Index [1]: >20
- pEC50 [2]: < 4.00
- inhibition [3]: inactive
- pIC50 [4]: 5.30

SMILES: O=C1/C(=C/c2ccccc2)Oc2c1ccc(O)c2CN1CCCCC1
- logD [6]: 2.04
- logD [7]: -0.15
- Selectivity Index [1]: >85
- inhibition [8]: inactive
- pEC50 [2]: < 4.00
- Ratio [9]: 110
- Ratio [10]: 155
- pIC50 [4]: 5.93

SMILES: COc1cc(/C=C2\Oc3c(OC)cccc3C2=O)cc(OC)c1OC
- Selectivity Index [1]: >10
- pEC50 [2]: < 4.00
- inhibition [3]: inactive
- pIC50 [4]: < 5.00

SMILES: COc1cccc2c1O/C(=C\c1ccc(F)cc1F)C2=O
- Selectivity Index [1]: >10
- pEC50 [2]: < 4.00
- inhibition [3]: inactive
- pIC50 [4]: < 5.00

SMILES: O=C1/C(=C/c2ccc(-c3ccccc3)cc2)Oc2ccccc21
- Selectivity Index [1]: >10
- pEC50 [2]: < 4.00
- inhibition [3]: inactive
- pIC50 [4]: < 5.00

SMILES: Nc1ccc(-c2ccc3c(c2)O/C(=C\c2ccccc2)C3=O)cn1
- logD [6]: 5.18
- logD [7]: 4.21
- Selectivity Index [1]: >33
- inhibition [8]: inactive
- pEC50 [2]: < 4.00
- Ratio [9]: 150233
- Ratio [10]: 9.2
- inhibition [3]: inactive
- pIC50 [4]: 5.52
